Assay results as given in ChEMBL document CHEMBL1255454, “Systematic approach to optimizing specifically targeted antimicrobial peptides against Streptococcus mutans” (2010).
The source made the active and inactive calls. The rule behind the calls is not given here.

How the values were obtained:
[1] = tested on: Streptococcus mutans; experiment: Antimicrobial activity against Streptococcus mutans UA159 assessed as inhibition of viability of bacterial biofilm at 25 ug/ml treated for 1 min measured after 4 hrs; assay type: functional
How it was run: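 S. mutans biofilms were seeded from overnight culture diluted 1:50 in TH broth with 0.5% sucrose, centrifuged, and grown 4 h anaerobically at 37°C. They were exposed to peptide in 1× PBS for about 1 min, washed, and given fresh TH broth without sucrose. Recovery was read as A600 after 4 h anaerobic incubation at 37°C. Three experiments; unpaired t test.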

[2] = tested on: Streptococcus mutans; experiment: Antimicrobial activity against Streptococcus mutans UA159 assessed as inhibition of bacterial biofilm formation at 25 uM after 3 mins by fluorescence assay; assay type: functional
How it was run: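 S. mutans UA159 overnight culture was diluted 1:5,000 in TH with 1% sucrose and grown as biofilm for 24 h. Biofilms were exposed 3 min at room temperature to 25 µM fluorescein-labelled peptide in HEPES/NaHCO3/NaCl/MgCl2 buffer with 0.1% CTAB, pH 7.4, then washed twice. Green fluorescence images were taken and biofilm-associated green pixels quantified as binding intensity units.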

[3] = tested on: Streptococcus mutans; experiment: Antimicrobial activity against Streptococcus mutans UA159 at 25 ug/ml after 30 mins by time-kill assay; assay type: functional
How it was run: (§1)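 Time-kill. Overnight cultures were diluted in BHI to A600 0.08 and treated with peptide at 25 µg/ml for 30 s to 2 h. Aliquots were diluted 1:50 in BHI, held on ice, plated and counted after 24 h as surviving CFU/ml. Three independent experiments, mean with SD; unpaired Student t test.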

[4] = tested on: Streptococcus oralis; experiment: Antimicrobial activity against Streptococcus oralis assessed as inhibition of bacterial biofilm formation at 50 uM after 10 mins; assay type: functional
How it was run: (§2)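 Mixed-species biofilms were grown 24 h at 37°C anaerobically in TH with 50% filter-sterilized pooled human saliva and 1% sucrose. Inoculum: S. mutans JM11 at 1 × 10^6 CFU/well plus S. oralis, S. gordonii, S. sanguinis, S. mitis and S. salivarius at 2 × 10^5 CFU/well each. Survivors were plated on TH agar for total streptococci and on TH agar with 800 µg/ml spectinomycin for JM11. Detection limit 100 CFU/ml.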

[5] = tested on: Streptococcus mitis; experiment: Antimicrobial activity against Streptococcus mitis assessed as inhibition of bacterial biofilm formation at 50 uM after 10 mins; assay type: functional; how it was run: as §2
[6] = tested on: Staphylococcus aureus; experiment: Antimicrobial activity against methicillin-resistant Staphylococcus aureus after 16 to 20 hrs by broth microdilution assay; assay type: functional
How it was run: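 MRSA grown aerobically in BHI at 37°C. Broth microdilution: 2-fold peptide dilutions in 1× Mueller-Hinton broth, first round 500 to 0.97 µg/ml; if activity below 62.5 µg/ml, sometimes a second round at 64 to 0.5 µg/ml, reporting the mode. Inoculum ~1 × 10^5 CFU/ml, 37°C for 16-20 h. A600 read. MIC = lowest concentration giving complete inhibition or ≥90% turbidity reduction versus peptide-free control.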

[7] = tested on: Streptococcus mitis; experiment: Antimicrobial activity against Streptococcus mitis ATCC 903 after 16 to 20 hrs by broth microdilution assay; assay type: functional
How it was run: (§3)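 Broth microdilution. Twofold peptide dilutions were made in 50% BHI–50% sterile water for oral streptococci and in 1× Mueller-Hinton broth for the other bacteria. First round 500 to 0.97 µg/ml; a second round of 64 to 0.5 µg/ml was run in some cases, reporting its mode. Inoculum ~1 × 10^5 CFU/ml, 37°C for 16–20 h. Read A600; MIC taken as complete inhibition or ≥90% turbidity reduction versus peptide-free control.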

[8] = tested on: Streptococcus sanguinis; experiment: Antimicrobial activity against Streptococcus sanguinis NY101 at 25 ug/ml after 30 mins by time-kill assay; assay type: functional, organism-based; how it was run: as §1
[9] = tested on: Streptococcus sanguinis; experiment: Antimicrobial activity against Streptococcus sanguinis NY101 after 16 to 20 hrs by broth microdilution assay; assay type: functional; how it was run: as §3
[10] = Antimicrobial activity against Streptococcus gordonii Challis DL1 after 16 to 20 hrs by broth microdilution assay; assay type: functional, Streptococcus gordonii str. Challis; how it was run: as §3
[11] = tested on: Streptococcus mutans; experiment: Antimicrobial activity against Streptococcus mutans JM11 assessed as inhibition of bacterial biofilm formation at 50 uM after 10 mins; assay type: functional; how it was run: as §2
[12] = tested on: Pseudomonas aeruginosa; experiment: Antimicrobial activity against Pseudomonas aeruginosa PAK after 16 to 20 hrs by broth microdilution assay; assay type: functional; how it was run: as §3
[13] = tested on: Streptococcus sanguinis; experiment: Antimicrobial activity against Streptococcus sanguinis assessed as inhibition of bacterial biofilm formation at 50 uM after 10 mins; assay type: functional; how it was run: as §2
[14] = tested on: Streptococcus gordonii str. Challis; experiment: Antimicrobial activity against Streptococcus gordonii Challis DL1 at 25 ug/ml after 30 mins by time-kill assay; assay type: functional; how it was run: as §1
[15] = tested on: Streptococcus mitis; experiment: Antimicrobial activity against Streptococcus mitis ATCC 903 at 25 ug/ml after 30 mins by time-kill assay; assay type: functional, organism-based; how it was run: as §1
[16] = tested on: Streptococcus salivarius; experiment: Antimicrobial activity against Streptococcus salivarius assessed as inhibition of bacterial biofilm formation at 50 uM after 10 mins; assay type: functional; how it was run: as §2
[17] = tested on: Streptococcus gordonii; experiment: Antimicrobial activity against Streptococcus gordonii assessed as inhibition of bacterial biofilm formation at 50 uM after 10 mins; assay type: functional; how it was run: as §2
[18] = tested on: Streptococcus mutans; experiment: Antimicrobial activity against Streptococcus mutans UA159 after 16 to 20 hrs by broth microdilution assay; assay type: functional; how it was run: as §3

Row | Substance | inhibition [1] | inhibition [2] | Activity [3] | inhibition [4] | inhibition [5] | MIC [6] [µg/mL] | MIC [7] [µg/mL] | Activity [8] | MIC [9] [µg/mL] | MIC [10] [µg/mL] | inhibition [11] | MIC [12] [µg/mL] | inhibition [13] | Activity [14] | Activity [15] | inhibition [16] | inhibition [17] | MIC [18] [µg/mL]
1 | H-FIKHFIHRFGGGFKKFWKWFRRF-NH2 | Active | Active | Active | inactive | inactive | 16 | 32 | Active | 16 | 62.5 | Active | 62.5 | inactive | Active | Active | inactive | inactive | 4
2 | H-FKKFWKWFRRF-NH2 | Active | Active | Active | inactive | inactive | 16 | 16 | Active | 32 | 16 | Active | 32 | inactive | Active | Active | inactive | inactive | 8
